Source: ChEMBL document CHEMBL4229550, “An antimycobacterial pleuromutilin analogue effective against dormant bacilli” (Bioorg Med Chem, 2018)
In brackets after ≈: the same amount, converted by molar mass. Activity calls are given as the source filed them. The calls are words filed in the database; no cut-off is given here.

Tests used:
Staphylococcus aureus [1] = assay: Antibacterial activity against Staphylococcus aureus incubated for 24 hrs under aerobic condition by MABA; assay type: functional; conditions: read-out: MIC100
Method in brief: (§1)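 Resazurin was then added from a 0.08% stock for 1 h. MIC100 was the lowest concentration where the dye stayed blue (pink means growth). Absorbance was also read at 570 and 600 nm.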

[2] = tested on: Mycobacterium tuberculosis; assay: Antibacterial activity against replicating Mycobacterium tuberculosis H37Rv incubated for 15 days under aerobic condition by MABA; assay type: functional; conditions: 360 h, read-out: MIC100
Method in brief: (§2)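 Mtb H37Rv grown in 7H9/OADC at 37 °C with shaking to OD600 0.5. The 0.5-OD culture is exposed aerobically to serial dilutions for 15 days at 37 °C. Resazurin (0.02% stock) is then added for 4 h at 37 °C with shaking.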

Vero = assay: Cytotoxicity against African green monkey Vero cells assessed as reduction in cell viability after 72 hrs by MTT assay; assay type: cell-based; conditions: Chlorocebus sabaeus
Method in brief: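 Vero cells were grown in complete EMEM with 10% FBS and exposed for 72 h to 0.78–200 µg/mL. The medium was then swapped for phenol-red-free EMEM and MTT was added. Formazan absorbance was read at 570 nm to give IC50.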

[3] = Selectivity index, ratio of IC50 for African green monkey Vero cells to MIC100 for replicating Mycobacterium tuberculosis H37Rv by MABA; assay type: toxicity; conditions: read-out: Selectivity Index
Method in brief: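 Vero cells are cultured in EMEM with 10% FBS and exposed for 72 h to 0.78–200 µg/mL. Medium is switched to phenol-red-free EMEM, MTT is added, and formazan is read at 570 nm to give IC50. The selectivity index is Vero IC50 divided by the MABA MIC.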

Escherichia coli [4] = assay: Inhibition of protein translation/transcription in Escherichia coli S30 cell extract at 0.1 ug/ml using circular DNA with pBESTluc after 60 mins by luciferase reporter gene assay; assay type: functional
Method in brief: (§3)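 Coupled transcription/translation used E. coli S30 extract, amino acid mix and premix, with the pBESTluc template carrying firefly luciferase under the tac promoter. Compounds were added in DMSO and reactions were started with DNA. Incubation was 60 min at 37 °C, stopped on ice, and luciferase was read after adding assay substrate.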

Escherichia coli [5] = assay: Inhibition of protein translation/transcription in Escherichia coli S30 cell extract using circular DNA with pBESTluc after 60 mins by luciferase reporter gene assay; assay type: functional; conditions: 1 h
Method in brief: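 E. coli S30 circular-DNA coupled transcription/translation kit with the pBESTluc template (firefly luciferase under the tac promoter). S30 extract, amino acids and premix are combined with compound in DMSO, and the reaction is started with DNA. Incubation is 60 min at 37 °C, stopped on ice, then luciferase luminescence is read.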

[6] = tested on: Mycobacterium tuberculosis; assay: Bactericidal activity against replicating Mycobacterium tuberculosis H37Rv incubated for 15 days under aerobic condition by MABA; assay type: functional; conditions: 360 h; method in brief: as §2
[7] = tested on: Mycolicibacterium smegmatis; assay: Antibacterial activity against Mycobacterium smegmatis ATCC 607 incubated for 48 hrs under aerobic condition by MABA; assay type: functional; conditions: ATCC 607, 48 h, read-out: MIC100
Method in brief: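 Mid-log culture at OD 0.5 was incubated with serial dilutions aerobically at 37 °C for 48 h. Resazurin was then added from a 0.08% stock for 1 h. MIC100 was the lowest concentration that stayed blue; absorbance was also read at 570/600 nm.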

[8] = tested on: Mycolicibacterium smegmatis; assay: Bactericidal activity against Mycobacterium smegmatis ATCC 607 incubated for 48 hrs under aerobic condition by MABA; assay type: functional; conditions: ATCC 607, 48 h
Staphylococcus aureus [9] = assay: Bactericidal activity against Staphylococcus aureus incubated for 24 hrs under aerobic condition by MABA; assay type: functional
Staphylococcus aureus [10] = assay: Antibacterial activity against Staphylococcus aureus ATCC 25923 incubated for 24 hrs under aerobic condition by MABA; assay type: functional; conditions: ATCC 25923, 24 h, read-out: MIC100
Method in brief: (§4)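 Mid-log cultures at OD 0.5 were exposed to serial dilutions under aerobic conditions at 37 °C for 24 h. Resazurin was then added from a 0.08% stock for 1 h. MIC100 was the lowest concentration where the dye stayed blue (pink means growth). Absorbance was also read at 570 and 600 nm.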

Staphylococcus aureus [11] = assay: Bactericidal activity against Staphylococcus aureus ATCC 25923 incubated for 24 hrs under aerobic condition by MABA; assay type: functional; conditions: ATCC 25923, 24 h
Staphylococcus aureus [12] = assay: Antibacterial activity against Staphylococcus aureus BAA 2094 incubated for 24 hrs under aerobic condition by MABA; assay type: functional; conditions: BAA 2094, 24 h, read-out: MIC100; method in brief: as §1
Staphylococcus aureus [13] = assay: Bactericidal activity against Staphylococcus aureus BAA 2094 incubated for 24 hrs under aerobic condition by MABA; assay type: functional; conditions: BAA 2094, 24 h
Staphylococcus aureus [14] = assay: Antibacterial activity against Staphylococcus aureus BAA 1683 incubated for 24 hrs under aerobic condition by MABA; assay type: functional; conditions: BAA 1683, 24 h, read-out: MIC100; method in brief: as §4
Staphylococcus aureus [15] = assay: Bactericidal activity against Staphylococcus aureus BAA 1683 incubated for 24 hrs under aerobic condition by MABA; assay type: functional; conditions: BAA 1683, 24 h
Staphylococcus aureus [16] = assay: Antibacterial activity against Staphylococcus aureus BAA 44 incubated for 24 hrs under aerobic condition by MABA; assay type: functional; conditions: BAA 44, 24 h, read-out: MIC100; method in brief: as §4
Staphylococcus aureus [17] = assay: Bactericidal activity against Staphylococcus aureus BAA 44 incubated for 24 hrs under aerobic condition by MABA; assay type: functional; conditions: BAA 44, 24 h
Enterococcus faecalis [18] = assay: Antibacterial activity against Enterococcus faecalis ATCC 349 incubated for 24 hrs under aerobic condition by MABA; assay type: functional; conditions: ATCC 349, 24 h, read-out: MIC100; method in brief: as §4
Enterococcus faecalis [19] = assay: Bactericidal activity against Enterococcus faecalis ATCC 349 incubated for 24 hrs under aerobic condition by MABA; assay type: functional; conditions: ATCC 349, 24 h
Enterococcus faecalis [20] = assay: Antibacterial activity against Enterococcus faecalis ATCC 19433 incubated for 24 hrs under aerobic condition by MABA; assay type: functional; conditions: ATCC 19433, 24 h, read-out: MIC100; method in brief: as §4
Enterococcus faecalis [21] = assay: Bactericidal activity against Enterococcus faecalis ATCC 19433 incubated for 24 hrs under aerobic condition by MABA; assay type: functional; conditions: ATCC 19433, 24 h
Clostridioides difficile = assay: Bactericidal activity against Clostridium difficile ATCC 700057 incubated for 24 hrs […] by MABA; assay type: functional; conditions: ATCC 700057, 24 h
Streptococcus pneumoniae [22] = assay: Antibacterial activity against Streptococcus pneumoniae ATCC 6301 incubated for 24 hrs under aerobic condition by MABA; assay type: functional; conditions: ATCC 6301, 24 h, read-out: MIC100; method in brief: as §4
Streptococcus pneumoniae [23] = assay: Bactericidal activity against Streptococcus pneumoniae ATCC 6301 incubated for 24 hrs under aerobic condition by MABA; assay type: functional; conditions: ATCC 6301, 24 h
Klebsiella pneumoniae [24] = assay: Antibacterial activity against Klebsiella pneumoniae ATCC 12019 incubated for 24 hrs under aerobic condition by MABA; assay type: functional; conditions: ATCC 12019, 24 h, read-out: MIC100; method in brief: as §4
Klebsiella pneumoniae [25] = assay: Bactericidal activity against Klebsiella pneumoniae ATCC 12019 incubated for 24 hrs under aerobic condition by MABA; assay type: functional; conditions: ATCC 12019, 24 h
Acinetobacter baumannii [26] = assay: Antibacterial activity against Acinetobacter baumannii ATCC 19606 incubated for 24 hrs under aerobic condition by MABA; assay type: functional; conditions: ATCC 19606 = CIP 70.34 = JCM 6841, 24 h, read-out: MIC100; method in brief: as §4
Acinetobacter baumannii [27] = assay: Bactericidal activity against Acinetobacter baumannii ATCC 19606 incubated for 24 hrs under aerobic condition by MABA; assay type: functional; conditions: ATCC 19606 = CIP 70.34 = JCM 6841, 24 h
Escherichia coli [28] = assay: Antibacterial activity against Escherichia coli ATCC 10798 incubated for 24 hrs under aerobic condition by MABA; assay type: functional; conditions: ATCC 10798, 24 h, read-out: MIC100; method in brief: as §4
Escherichia coli [29] = assay: Bactericidal activity against Escherichia coli ATCC 10798 incubated for 24 hrs under aerobic condition by MABA; assay type: functional; conditions: ATCC 10798, 24 h
Streptococcus salivarius [30] = assay: Antibacterial activity against Streptococcus salivarius […] incubated for 24 hrs under aerobic condition by MABA; assay type: functional; conditions: read-out: MIC100; method in brief: as §1
Streptococcus salivarius [31] = assay: Bactericidal activity against Streptococcus salivarius ATCC 6301 incubated for 24 hrs under aerobic condition by MABA; assay type: functional; conditions: ATCC 6301, 24 h
Bacillus subtilis [32] = assay: Antibacterial activity against Bacillus subtilis ATCC 6051 incubated for 24 hrs under aerobic condition by MABA; assay type: functional; conditions: ATCC 6051, 24 h, read-out: MIC100; method in brief: as §4
Bacillus subtilis [33] = assay: Bactericidal activity against Bacillus subtilis ATCC 6051 incubated for 24 hrs under aerobic condition by MABA; assay type: functional; conditions: ATCC 6051, 24 h
[34] = tested on: Mycobacterium tuberculosis; assay: Antibacterial activity against Mycobacterium tuberculosis; assay type: functional; conditions: read-out: MIC100; method in brief: as §2
Escherichia coli [35] = assay: Inhibition of protein translation/transcription in Escherichia coli S30 cell extract at 0.5 ug/ml using circular DNA with pBESTluc after 60 mins by luciferase reporter gene assay; assay type: functional; method in brief: as §3

CC(=O)NC[C@H]1CN(c2ccc(N3CCOCC3)c(F)c2)C(=O)O1 [LINEZOLID]
MIC (Staphylococcus aureus [1]): 0.78 µg/mL (≈ 2.31 µM) | MIC [2]: 0.6 µg/mL (≈ 1.78 µM) | IC50 (Vero): > 200 µg/mL | selectivity ratio [3]: > 333 | inhibition (Escherichia coli [4]): Active | IC50 (Escherichia coli [5]): 0.05 µg/mL (≈ 0.148 µM) | MBC [6]: 1.61 µg/mL (≈ 4.77 µM) | MIC [7]: 0.2 µg/mL (≈ 0.593 µM) | MBC [8]: 0.8 µg/mL (≈ 2.37 µM) | MBC (Staphylococcus aureus [9]): 1.56 µg/mL (≈ 4.62 µM) | MIC (Staphylococcus aureus [10]): > 25 µg/mL | MBC (Staphylococcus aureus [11]): > 25 µg/mL | MIC (Staphylococcus aureus [12]): > 25 µg/mL | MBC (Staphylococcus aureus [13]): > 25 µg/mL | MIC (Staphylococcus aureus [14]): 12.5 µg/mL (≈ 37.1 µM) | MBC (Staphylococcus aureus [15]): 25 µg/mL (≈ 74.1 µM) | MIC (Staphylococcus aureus [16]): > 25 µg/mL | MBC (Staphylococcus aureus [17]): > 25 µg/mL | MIC (Enterococcus faecalis [18]): > 25 µg/mL | MBC (Enterococcus faecalis [19]): > 25 µg/mL | MIC (Enterococcus faecalis [20]): 12.5 µg/mL (≈ 37.1 µM) | MBC (Enterococcus faecalis [21]): 25 µg/mL (≈ 74.1 µM) | MBC (Clostridioides difficile): 3.13 µg/mL (≈ 9.28 µM) | MIC (Streptococcus pneumoniae [22]): 25 µg/mL (≈ 74.1 µM) | MBC (Streptococcus pneumoniae [23]): > 25 µg/mL | MIC (Klebsiella pneumoniae [24]): 25 µg/mL (≈ 74.1 µM) | MBC (Klebsiella pneumoniae [25]): > 25 µg/mL | MIC (Acinetobacter baumannii [26]): > 25 µg/mL | MBC (Acinetobacter baumannii [27]): > 25 µg/mL | MIC (Escherichia coli [28]): 25 µg/mL (≈ 74.1 µM) | MBC (Escherichia coli [29]): > 25 µg/mL | MIC (Streptococcus salivarius [30]): 3.13 µg/mL (≈ 9.28 µM) | MBC (Streptococcus salivarius [31]): > 25 µg/mL | MIC (Bacillus subtilis [32]): 3.13 µg/mL (≈ 9.28 µM) | MBC (Bacillus subtilis [33]): 6.25 µg/mL (≈ 18.5 µM)

CC[C@@H](CO)NCCN[C@@H](CC)CO [ETHAMBUTOL]
MIC [2]: 0.78 µg/mL (≈ 3.82 µM) | IC50 (Vero): > 200 µg/mL | selectivity ratio [3]: > 256

C=C[C@]1(C)C[C@@H](OC(=O)CSC(C)(C)CNC(=O)[C@H](N)CC(C)C)[C@]2(C)[C@H](C)CC[C@]3(CC[C@@H](O)[C@H]32)[C@@H](C)[C@@H]1O
MIC [34]: < 6.25 µg/mL | MIC [2]: 3.06 µg/mL (≈ 5.27 µM) | IC50 (Vero): 35 µg/mL (≈ 60.3 µM) | selectivity ratio [3]: 11.4 | inhibition (Escherichia coli [4]): Active | inhibition (Escherichia coli [35]): Active
